Shown are actives, neighbours in structure and some others; about 3% of the full set was active somewhere.
SENP1 FRET inh – human SENP1 catalytic domain inhibitors, primary screen, biochemical, FRET, uHTS. AID 624204, 2012. Sentrin-specific protease 1 (Homo sapiens), Q9P0U3. 360,000 compounds, 0.21% hits. recombinant SENP1 catalytic domain, CyPet-SUMO1-YPet FRET cleavage. inhibition, % at 10 µM;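 active means inhibition at least 30% at 10 µM, raw YFP signal under a set limit, fluorescence ratio 0.5 to 1.5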
Target sequence (Q9P0U3 419-644 limits assumed): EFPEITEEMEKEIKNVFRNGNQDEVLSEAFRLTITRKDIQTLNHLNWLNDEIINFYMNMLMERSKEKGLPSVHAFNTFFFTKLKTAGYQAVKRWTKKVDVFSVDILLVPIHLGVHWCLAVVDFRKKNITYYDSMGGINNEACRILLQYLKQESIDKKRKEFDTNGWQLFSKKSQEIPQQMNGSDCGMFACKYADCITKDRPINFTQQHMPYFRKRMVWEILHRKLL
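material = recombinant human SENP1 catalytic domain, His6-tagged | quantity = 20 pM enzyme | reagent = 25 nM SUMO1 FRET substrate | compound dosing = 10 µM single point, 0.5% DMSO | timing = 50 min enzyme reaction, room temperature, light-protected | detection = FRET, CFP and YFP emission | control set = no-enzyme low, enzyme-DMSO high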
Cardio protect – cardioprotection against H2O2-induced cell death, primary screen, uHTS, H9c2 cells, ATPLite luminescence. H9c2 cardiomyocytes, H2O2 injury protection, 2 h. 360,000 compounds, 0.63% hits. protection from H2O2 cell death, % at 20 µM;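 active means compounds giving at least 50% protection of heart cells from peroxide-induced death in the single-dose screen, raw or plate-pattern-corrected value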
Pemphigus Ab inh – inhibitors of pemphigus antibody binding to DSG3, primary screen, biochemical, bead-based, flow cytometry, scFv-GFP | Desmoglein-3 (Homo sapiens), P32926 | DSG3-coupled beads, scFv-anti-DSG3-GFP binding; stronger effect = lower value | binding (percent of control), % at 10 µM | 310,000 compounds, 0.48% hits | AID 588358, 2011;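 active means binding more than 3 SD below its plate's average and above zero; inconclusive means below that plate limit but binding exactly zero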
HNF4A DNA FP – change in binding of human HNF4A to DNA, primary screen, biochemical, fluorescence polarization, FITC-DNA | 1 h | activity change, % at 10 µM | 360,000 compounds, 0.3% hits | AID 1224865, 2016; in the data active means activity change above about 30%, passing the limit was not always enough
Myeloid diff MLP – induction of myeloid progenitor differentiation, primary screen, cell-based, flow cytometry, MLPCN library | ER-HoxA9 myeloid progenitors, lysozyme-GFP differentiation | 360,000 compounds, 1% hits | calls only at 10 µM;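 active means normalized GFP-positive differentiation at or above the plate's own cutoff, the solvent-only control mean plus 3 SD; inconclusive means no clear call, values can overlap the other calls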;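 further: cells exposed to compound for four days before flow analysis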
Granule exo inh – LAMP-1 surface exposure blockers, TALL-104 cells – cell-based, flow cytometry, MLPCN library, primary screen. TALL-104 LAMP-1 surface exposure; cells stimulated with thapsigargin and PMA. inhibition, % at 10 µM. 360,000 compounds, 0.66% hits;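 active means inhibition above about 55%, limit read from the data; inconclusive means no clear call, values can overlap the other calls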
Hits are given with their value; . = inactive; ? = inconclusive; / = not tested or not shown; + = active, no number.

SMILES	SENP1 FRET inh	Cardio protect	Pemphigus Ab inh	HNF4A DNA FP	Myeloid diff MLP	Granule exo inh
CN(C)/C=C/C(=O)c1ccc(F)cc1F	.	.	.	.	.	.
Cn1c(-n2c(CCCN3C(=O)c4ccccc4C3=O)nc3ccccc3c2=O)nc2ccccc21	.	101	.	.	.	.
Cc1[nH]c(C)c(S(=O)(=O)NCc2ccc(Cl)cc2)c1C(=O)N1CCCC1	.	.	.	.	.	.
CC(C)NC(=O)C1(C)CCCN1C/C=C/c1ccccc1 (centres undefined)	.	.	/	.	.	.
N#Cc1c(C(F)(F)F)cc(=O)n2c1[nH]c1ccccc12	.	.	.	.	.	.
CCOc1ccc(/C=C/C2=Cc3c(sc(NC(=O)CSc4n[nH]c(N)n4)c3C#N)C(C)(C)C2)cc1	.	.	81	42	.	78
COc1ccc(OC)c(NC(=O)Nc2ccc(Cl)cc2)c1	.	.	.	.	.	.
O=c1c2ccccc2sn1-c1ccc(S(=O)(=O)N2CCCC2)cc1	.	.	61.8	.	.	.
CCNC(=O)N1C(=O)C2(OCCO2)c2ccccc21	.	.	.	.	.	.
CC(=O)Nc1cccc(NC(=O)CSc2ccc(C(F)(F)F)cc2[N+](=O)[O-])c1	.	.	84	.	.	.
CCc1ccc(C(=O)NNC(=O)CCN2CCN(Cc3ccccc3)CC2)cc1	.	.	.	.	.	.
C[C@H]1CN([C@@H](C)CO)C(=O)CCCn2nncc2CO[C@H]1CN(C)C(=O)Nc1ccc2c(c1)OCO2	.	.	.	.	.	.
COc1ccc(S(=O)(=O)NCc2cccnc2)cc1Br	.	.	.	129	.	.
CCOC(=O)c1ccc(NC(=O)CCNC(=O)c2ccc([N+](=O)[O-])cc2)cc1	.	.	.	.	.	.
O=C(NNC(=O)c1ccc2ccccc2n1)c1ccc(O)cc1	.	.	/	.	.	.
O=C(c1cc(Cl)ccc1O)N1CCN(S(=O)(=O)Cc2ccccc2)CC1	.	.	/	.	.	.
Cc1cccn2c(=O)c(C=O)c(N3CCC4(CC3)OCCO4)nc12	.	.	.	.	.	.
COc1ccc(C2=NN(CN3C(=O)C(=O)c4ccccc43)C(c3ccc(OC)cc3)C2)cc1 (centres undefined)	.	.	.	.	.	.
c1cnc2c(SCc3ccc(-c4nnco4)cc3)cccc2c1	.	.	.	.	.	68.9
COc1cc(-c2cc(NC=O)c3ncc(-c4ccc(C(C)=O)cc4)n3c2)cc(OC)c1OC	.	81	/	.	.	.
O=C(Nc1ccccc1)c1cc(C2COCCN2C(=O)c2cccs2)on1 (centres undefined)	.	.	/	.	.	.
COc1cc2c3nnc(-c4ccc(F)cc4)c-3cn(Cc3cccc(C)c3)c2cc1OC	.	.	.	.	+	.
Cc1cc(N2CCN(C)CC2)ccc1NC(=O)c1ccc(-c2ccc(Cl)cc2)o1	.	.	.	.	+	.
Cc1cc(/C=C2\SC(=S)NC2=O)c(C)n1C1CC1	.	.	.	56	.	.
Cc1ccc2c(c1)C(=O)N1[C@H]3c4cc(Cl)ccc4OC[C@@H]3[C@H](c3ccccc3)[C@]1(C)C(=O)N2	.	.	.	.	.	.
SMILES	SENP1 FRET inh	Cardio protect	Pemphigus Ab inh	HNF4A DNA FP	Myeloid diff MLP	Granule exo inh
CC1=C(C(=O)Nc2ccccc2C(=O)NC2CCC(C)CC2)SCCO1 (centres undefined)	.	.	/	.	+	.
CN1C(=O)/C(=C\c2cc(N=Nc3ccccc3)ccc2O)SC1=S	.	.	.	.	/	.
COc1ccc(Nc2nc(-c3c[nH]c4ccccc34)cs2)cc1	.	.	.	.	+	.
O=C(COC(=O)c1cc(=O)[nH]c2ccccc12)NCc1cccs1	.	.	.	.	.	.
CN(C)c1ccc(C=c2c3ccccc3n3c2c2c([n+]3C)CCCC2)cc1	.	.	.	.	?	70
C#CCN1C(=O)S/C(=C/C=C/c2ccc(N(C)C)cc2)C1=O	.	.	.	78.5	.	.
CCC(=O)OCc1c(C(F)(F)F)nn(C)c1Sc1ccc(F)cc1	.	.	/	.	+	.
Cc1ccc(CNC(=O)CCc2c(C)nn(-c3ccc(N4CCOCC4)nn3)c2C)cc1	.	.	.	.	?	.
O=C(N/N=C/c1ccccc1O)C1CC(=O)N(c2ccc(Cl)cc2)C1 (centres undefined)	.	55.1	.	.	.	.
CC(C)(C)c1nn(-c2ccccc2)c2[nH]c(=O)c(C=O)cc12	.	56.8	.	.	.	61.7
CCn1ccnc1CN(C)Cc1c(C(=O)N2CCCCCCC2)nc2ccc(Cl)cn12	.	.	.	.	.	.
Cc1cccc(C(=O)NC2CCN(S(=O)(=O)c3ccc(F)cc3)CC2)c1	.	.	.	.	.	.
CCSc1ccccc1-c1nc(-c2ccncc2)no1	.	.	70	.	.	.
O=C(O)C1(S(=O)(=O)CCC(F)=C(F)F)CC1	.	.	.	.	.	.
CCC(=C(c1ccc(OC)cc1)c1ccc(OC)cc1)c1cn(CC(O)CN(CCO)CCO)c2ccccc12 (centres undefined)	.	.	.	.	.	72
Cc1cc(C)c(S(=O)(=O)N2CCOC2CNC(=O)C(=O)NCc2ccncc2)c(C)c1 (centres undefined)	.	.	.	.	?	.
CC(C)(C)NC[C@@H](O)COc1cccc2c1CCCC2=O	.	.	.	.	.	.
O=S1(=O)CC(N2CC=CC2)CN1Cc1cn(Cc2cccc(Cl)c2)nn1 (centres undefined)	.	/	/	.	.	.
Cn1c(=O)[nH]c(=O)c2c1nc(N1CCN(Cc3ccccc3)CC1)n2CCSc1ncccn1	.	.	.	.	+	.
COc1cc(-c2nc3cc(C)ccn3c2NC2CCCCC2)ccc1-c1ccc(C(C)=O)cc1	.	.	.	.	+	.
COC(=O)C1=CN(Cc2ccccc2)C=C(C(=O)OC)C1c1cc(F)ccc1F	.	.	.	.	.	.
CCCn1c(=O)c(C(=O)NCCc2ccc(Cl)cc2)c(O)c2ccccc21	.	53.6	.	.	.	.
COc1ccc(C)cc1NC(=O)CN1CCCC1c1ccc2c(c1)OCCCO2 (centres undefined)	.	.	.	.	.	.
C[C@H](CO)N1C[C@H](C)[C@@H](CN(C)CC2CC2)OCc2cnnn2CCCC1=O	.	.	.	.	+	.

Source: PubChem BioAssay
